About 1,100 (0.31%) of roughly 360,000 compounds were called active. The sample as a whole holds a higher share of actives than the screen did. Unmarked numbers belong to inactive results.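 The calls were made as follows: active = activation above the run cutoff, the mean activation of all test compounds plus 3 SD (cut at about 18% in these data); inactive = the rest.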
Molecular target: Muscarinic acetylcholine receptor M5 (Homo sapiens) (UniProt P08912)
Assay: human M5 muscarinic receptor positive allosteric modulators, primary screen, CHO-K1 cells, Fluo-8 calcium fluorescence (AID 624038)
Settings: CHO-K1 hM5, Fluo-8 calcium, ACh EC20 PAM; at 3 µM; active compounds read high; 0% = ACh EC20, 100% = ACh EC100
Summary of the method: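 Measured by: Fluo-8 calcium fluorescence; material: human M5 receptor in CHO-K1 cells; schedule: Post-acetylcholine fluorescence recording 140 s; benchmarks: low control EC20 acetylcholine (0%), high control EC100 acetylcholine (100%); read-out: Max/basal fluorescence ratio as % of EC20–EC100 ACh window; compound: single dose, 3 µM nominal final test concentration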

Sequence of Muscarinic acetylcholine receptor M5 (Homo sapiens) (P08912 whole entry, looked up): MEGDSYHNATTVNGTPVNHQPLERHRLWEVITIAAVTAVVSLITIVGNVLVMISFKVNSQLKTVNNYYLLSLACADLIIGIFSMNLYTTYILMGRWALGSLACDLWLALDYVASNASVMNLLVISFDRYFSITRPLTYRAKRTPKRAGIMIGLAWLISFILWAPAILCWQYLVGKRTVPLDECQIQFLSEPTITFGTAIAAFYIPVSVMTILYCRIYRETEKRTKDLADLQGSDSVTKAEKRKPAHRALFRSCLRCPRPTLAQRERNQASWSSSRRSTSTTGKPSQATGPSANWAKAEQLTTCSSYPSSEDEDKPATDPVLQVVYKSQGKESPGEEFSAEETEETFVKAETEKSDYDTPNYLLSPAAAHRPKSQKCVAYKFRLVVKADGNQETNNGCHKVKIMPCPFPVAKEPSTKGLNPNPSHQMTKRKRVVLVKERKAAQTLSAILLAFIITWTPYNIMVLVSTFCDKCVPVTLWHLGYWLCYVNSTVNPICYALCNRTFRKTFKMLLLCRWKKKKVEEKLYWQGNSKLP

SMILES	activation
CC=C(C)C(=O)OC1CCN2CC=C(COC(=O)C(O)(C(C)OC)C(C)(C)O)C12 (stereo not given)	19.2% (active)
COC(=O)CN(CCCl)P1(=O)OCCCN1CCCl (stereo not given)	-10.4%
CCOP(=S)(OCC)SCOC(=O)NCC(=O)OC	0.05%
O=[N+]([O-])c1cnc2ccc3ccccc3c2c1	3.69%
COc1ccc(-n2c(-c3ccccc3)nc3ccccc3c2=O)cc1	14.8%

From PubChem BioAssay AID624038 (The Scripps Research Institute Molecular Screening Center, 2012)
